Laboratory results taken from ChEMBL document CHEMBL4014309, “Development of an Acrylate Derivative Targeting the NLRP3 Inflammasome for the Treatment of Inflammatory Bowel Disease” (J Med Chem, 2017).
Activity calls are given as the source filed them. The calls are words filed in the database; no cut-off is given here.

Legend:
[1] = biological target: NACHT, LRR and PYD domains-containing protein 3 (Mus musculus) (UniProt Q8R4B8); experiment: Inhibition of NLRP3 inflammasome in LPS-primed C57BL/6 mouse bone marrow derived macrophages assessed as reduction in ATP-induced pyroptosis at 100 to 250 nM preincubated for 1 hr followed by stimulation with ATP measured after 30 mins by LDH release assay
In short: (§1)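 Bone marrow macrophages from C57BL/6 mice, differentiated with 20% L-cell medium, primed with LPS (1 µg/mL, 3 h). Test agent or vehicle was added for 1 h, then ATP (5 mM, 30 min) or nigericin (10 µM, 30 min). IL-1β in the medium was measured by ELISA. LDH in the medium was measured colorimetrically as % of total cellular LDH.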

[2] = biological target: NACHT, LRR and PYD domains-containing protein 3 (Mus musculus) (UniProt Q8R4B8); experiment: Inhibition of NLRP3 inflammasome in LPS-primed C57BL/6 mouse bone marrow derived macrophages assessed as reduction in nigericin-induced pyroptosis at 100 to 250 nM preincubated for 1 hr followed by […] measured after 30 mins by LDH release assay; in short: as §1
[3] = biological target: NACHT, LRR and PYD domains-containing protein 3 (Mus musculus) (UniProt Q8R4B8); experiment: Inhibition of NLRP3 inflammasome in LPS-primed C57BL/6 mouse bone marrow derived macrophages assessed as reduction in ATP-induced IL-1beta production at 10 to 250 nM preincubated for 1 hr followed by stimulation with ATP measured after 30 mins by ELISA
In short: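 C57BL/6 bone marrow macrophages, differentiated with 20% L-cell medium, were primed with LPS (1 µg/mL, 3 h). They were then exposed to compound or vehicle for 1 h and stimulated with ATP (5 mM, 30 min). IL-1β released into the medium was measured by ELISA.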

[4] = biological target: NACHT, LRR and PYD domains-containing protein 3 (Mus musculus) (UniProt Q8R4B8); experiment: Inhibition of NLRP3 inflammasome in LPS-primed C57BL/6 mouse bone marrow derived macrophages assessed as reduction in nigericin-induced IL-1beta production at 10 to 250 nM preincubated for 1 hr followed by stimulation with nigericin measured after 30 mins by ELISA; in short: as §1
[5] = system: Rattus norvegicus; experiment: (§2) Antiinflammatory activity in DNBS-induced Sprague-Dawley rat colitis model assessed as body weight recovery at 1 mg/kg/day, ig administered as methylcellulose suspension for 6 days simulatneously with 6 days of DNBS-challenge measured daily during compound dosing; assay type: functional, organism-based
In short: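 Colitis was induced with intrarectal DNBS (15 mg in 0.25 mL 50% ethanol). Intragastric treatment ran 6 days from the day of induction: 1 mg/kg/day in 1% methylcellulose, or 12.5–50 mg/kg/day in olive oil. Body weight change (g) was recorded at the end of treatment, mean ± SEM, n = 10.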

[6] = system: Rattus norvegicus; experiment: as §2, with “reduction in DNBS-induced spleen” for “body”, “increase by measuring increase in spleen weight” for “recovery”, “dosing (reference value: 39.3%)” for “dosing”; assay type: functional; parameters: scale not given: the % may be the effect or the level left
In short: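 Spleen weight was used as an index of systemic inflammation. Rats had intrarectal DNBS (15 mg/0.25 mL 50% ethanol) and 6 days of intragastric dosing: 1 mg/kg/day in 1% methylcellulose, or 12.5–50 mg/kg/day in 0.2 mL olive oil. The spleen was weighed at sacrifice and expressed as percent increase versus control, n = 10.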

[7] = system: Rattus norvegicus; experiment: Antiinflammatory activity in DNBS-induced Sprague-Dawley rat colitis model assessed as DNBS-induced macroscopic damage score at 1 mg/kg/day, ig for 6 days simulatneously with 6 days of DNBS-challenge (reference value: 8.6 +/- 0.6); assay type: functional
In short: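 After intrarectal DNBS (15 mg/0.25 mL 50% ethanol), dosing was intragastric for 6 days (0.2 mL olive oil; 1 mg/kg/day dose in 1% methylcellulose). The whole excised colon was scored for macroscopic damage on a 0–6 point scale by two blinded observers. Values are mean ± SEM, n = 10.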

[8] = system: Rattus norvegicus; experiment: Anti-inflammatory activity in DNBS-induced Sprague-Dawley rat colitis model assessed as reduction in DNBS-induced increase in MPO levels in colon at 1 mg/kg/day, ig for 6 days simulatneously with 6 days of DNBS-challenge by ELISA; assay type: functional, organism-based
In short: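 DNBS colitis (15 mg intrarectal in 50% ethanol) was treated by the intragastric route for 6 days from induction (1 mg/kg/day in 1% methylcellulose, or 12.5–50 mg/kg/day in olive oil). Colonic samples (30 mg) were taken adjacent and distal to the necrotic area, homogenized, and assayed for MPO by ELISA. Results are ng MPO per mg tissue, mean ± SEM, n = 10.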

[9] = system: Rattus norvegicus; experiment: Anti-inflammatory activity in DNBS-induced Sprague-Dawley rat colitis model assessed as DNBS-induced IL-1beta levels in colon at 1 mg/kg/day, ig for 6 days simulatneously with 6 days of DNBS-challenge by ELISA (reference value: 22.3 +/- 2.9 ng/mg); assay type: functional
[10] = system: Rattus norvegicus; experiment: Anti-inflammatory activity in DNBS-induced Sprague-Dawley rat colitis model assessed as DNBS-induced TNFalpha levels in colon at 1 mg/kg/day, ig for 6 days simulatneously with 6 days of DNBS-challenge by ELISA (reference value: 5.9 +/- 0.6 pg/mg); assay type: functional
[11] = system: Rattus norvegicus; experiment: Toxicity in Sprague-Dawley rat assessed as body weight loss at 1 mg/kg/day, ig; assay type: organism-based; conditions: in vivo, po
In short: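 Rats received intrarectal DNBS (15 mg in 0.25 mL 50% ethanol) or none. Dosing was intragastric for 6 days from induction: compound 12.5–50 mg/kg/day in 0.2 mL olive oil, or dexamethasone 1 mg/kg/day in 0.2 mL 1% methylcellulose. Body weight change was recorded at end; n = 10, mean ± SEM.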

Sequence of NACHT, LRR and PYD domains-containing protein 3 (Mus musculus) (Q8R4B8 whole entry, the tested form may be a part): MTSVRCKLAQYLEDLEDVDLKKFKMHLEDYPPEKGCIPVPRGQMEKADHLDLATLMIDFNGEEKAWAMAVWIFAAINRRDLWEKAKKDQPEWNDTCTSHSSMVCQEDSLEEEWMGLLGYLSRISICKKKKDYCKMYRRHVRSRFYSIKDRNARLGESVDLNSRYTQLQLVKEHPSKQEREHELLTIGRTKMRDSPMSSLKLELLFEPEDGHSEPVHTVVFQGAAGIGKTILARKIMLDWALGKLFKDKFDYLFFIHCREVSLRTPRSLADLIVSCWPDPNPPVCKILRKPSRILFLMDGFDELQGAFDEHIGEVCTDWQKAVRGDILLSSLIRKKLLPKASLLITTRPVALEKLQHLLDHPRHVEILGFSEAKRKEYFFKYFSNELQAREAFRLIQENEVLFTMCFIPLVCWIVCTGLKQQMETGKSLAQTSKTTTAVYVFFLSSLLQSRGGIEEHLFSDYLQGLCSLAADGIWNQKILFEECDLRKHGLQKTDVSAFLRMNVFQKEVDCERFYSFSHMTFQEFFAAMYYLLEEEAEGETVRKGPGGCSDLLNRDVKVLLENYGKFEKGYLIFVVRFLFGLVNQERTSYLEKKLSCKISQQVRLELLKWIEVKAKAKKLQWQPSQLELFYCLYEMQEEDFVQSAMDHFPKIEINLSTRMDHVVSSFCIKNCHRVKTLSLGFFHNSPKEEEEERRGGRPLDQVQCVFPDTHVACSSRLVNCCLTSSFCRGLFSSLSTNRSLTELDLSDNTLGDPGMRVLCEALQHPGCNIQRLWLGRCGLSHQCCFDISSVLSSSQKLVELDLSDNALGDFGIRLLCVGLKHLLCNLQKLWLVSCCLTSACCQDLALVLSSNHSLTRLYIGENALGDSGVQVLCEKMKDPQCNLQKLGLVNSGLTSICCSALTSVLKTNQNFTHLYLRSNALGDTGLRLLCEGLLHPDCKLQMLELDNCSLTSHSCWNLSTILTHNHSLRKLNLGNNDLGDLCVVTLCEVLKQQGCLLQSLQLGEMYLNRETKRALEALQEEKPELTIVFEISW

C[C@@H]1C[C@H]2[C@@H]3CCC4=CC(=O)C=C[C@]4(C)[C@@]3(F)[C@@H](O)C[C@]2(C)[C@@]1(O)C(=O)CO [DEXAMETHASONE]
inhibition [1]: Active
inhibition [2]: Active
inhibition [3]: inactive
inhibition [4]: inactive
Activity [5]: inactive
Activity [6]: 1.6%
Activity_index [7]: 2
Activity [8]: Active
Activity [9]: 6.7 ng/mg
Activity [10]: 2.2 pg/mg
Activity [11]: Toxic
